The record followed here is ChEMBL document CHEMBL1125347, “Synthesis of novel MPTP analogs as potential monoamine oxidase B (MAO-B) inhibitors” (J Med Chem, 1992).

Series [1] deals with T1, Amine oxidase [flavin-containing] B (Bos taurus, UniProt P56560).
T1 sequence (P56560 whole entry): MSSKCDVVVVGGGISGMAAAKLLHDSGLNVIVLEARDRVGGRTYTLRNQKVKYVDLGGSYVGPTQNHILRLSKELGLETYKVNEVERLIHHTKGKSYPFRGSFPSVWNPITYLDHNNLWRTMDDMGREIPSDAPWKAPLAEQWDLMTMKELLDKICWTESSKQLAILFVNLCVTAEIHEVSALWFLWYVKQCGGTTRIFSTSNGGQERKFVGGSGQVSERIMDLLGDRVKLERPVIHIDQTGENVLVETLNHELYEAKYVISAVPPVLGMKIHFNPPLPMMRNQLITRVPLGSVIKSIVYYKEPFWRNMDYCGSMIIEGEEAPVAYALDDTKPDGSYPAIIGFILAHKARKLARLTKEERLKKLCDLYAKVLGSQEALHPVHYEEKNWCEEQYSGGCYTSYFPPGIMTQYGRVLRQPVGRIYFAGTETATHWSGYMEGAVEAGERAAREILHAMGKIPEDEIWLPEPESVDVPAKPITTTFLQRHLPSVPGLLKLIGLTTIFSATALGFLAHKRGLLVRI
Description: Inhibitory constant against monoamine Oxidase(MAO-B).

The target in series [2] is T1, Amine oxidase [flavin-containing] B. Description: Monoamine oxidase B Inactivation property expressed as inactivation constant (K inact).
A short description of series [3]: Kinetic parameter KM (nM) for the MAO-B catalyzed oxidation of the compound. It is filed as ADME. In short, it runs like this:
(§1)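 Compound at 0.05-2.5 mM in 100 mM phosphate pH 7.4 was equilibrated 2 min at 37 °C, then 0.05 unit of purified beef liver MAO-B was added. Initial rates were followed by the rise in absorbance of the dihydropyridinium product. KM and Vmax came from Lineweaver-Burk plots. One unit converts 1 μmol benzylamine per min.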

A short description of series [4]: Kinetic parameter Vmax (nm/min/unit of MAO-B) for the MAO-B catalyzed oxidation of the compound. It counts as ADME. A digest of the protocol: as §1
Series [5] concerns the target T1, Amine oxidase [flavin-containing] B. Description: MAO-B Inactivation property expressed as inactivation constant (K inact).
For series [6] the target is unchanged. Description: Monoamine oxidase B Inactivation property expressed as inactivation constant (K inact); Not active.
Series [7] shares this target. Description: Inhibitory constant against monoamine Oxidase (MAO-B); Not active.
The target is the same in series [8]. Description: MAO-B Inactivation property expressed as inactivation constant (K inact) was determined at a concentration of 50-100 uM.
Series [9] has the same target. Description: Inhibitory constant against monoamine Oxidase(MAO-B) was determined at a concentration of 50-100 uM.
Series [10] shares this target. Description: Inhibitory constant against monoamine Oxidase(MAO-B) was determined at a concentration of 300-1500 uM.
For series [11] the target is unchanged. Description: Monoamine oxidase B Inactivation property expressed as inactivation constant (K inact) was determined at a concentration of 300-1500 uM.

The Ki is a measure of affinity in units of concentration, obtained from inhibition or displacement. A lower Ki goes with tighter binding. The term kinact denotes the maximal first-order rate at which the target is inactivated. One may read the Km as the concentration of substrate that gives half-maximal velocity.

The structures appear in SMILES notation.

The compound `C=CCN1CC=C(c2ccccc2)CC1` yielded a Ki in [1] of 268 µM. Besides, the kinact in series [2] is 0.000483 s⁻¹.
As to `C#CC1=CCN(C)CC1`, in [3], the Km is 861 µM. In addition, the Vmax in series [4] was determined as 684. Moreover, the kinact in series [5] was 0.000833 s⁻¹. In series [1], this compound returned a Ki of 154 µM.
Take `C1=C(c2ccccc2)CCN(C2CCC2)C1`: in series [6], the kinact entry is “Not Active”. Besides, the Ki entry in series [7] is listed as “Not Active”.
For `CN1CC=C(C#Cc2ccccc2)CC1`, the kinact in [5] was 0.00533 s⁻¹. In [1], this compound had a Ki of 820 µM.
`C#CCN1CC=C(c2ccccc2)CC1`: the kinact in series [8] is 0.004 s⁻¹. This compound also had a Ki in [9] of 172 µM.
With `CN1CC=C(c2ccccc2)CC1`, the Km in series [3] stood at 390 µM. In [4], the Vmax is 204.
As for `CCCN1CC=C(c2ccccc2)CC1`, the Km in series [3] turned out to be 2000 µM. Further, the Vmax in series [4] is recorded as 7. The compound further displayed a Ki in series [10] of 5000 µM. Also, in series [11], the kinact was 0.001 s⁻¹.
Consider `C1=C(c2ccccc2)CCN(C2CCCC2)C1`, for which, in [1], the Ki was 173 µM. Besides, the kinact in [2] is 0.00075 s⁻¹.
In the case of `C=CC1=CCN(C)CC1`, the Km in [3] came to 80 µM. In series [4], the Vmax was 190. Further, the Ki in series [1] is 330 µM. Moreover, in series [2], the kinact was 0.00133 s⁻¹.
